In brackets after ≈: the same amount, converted by molar mass.
Legend:
[1] = tested on: Mycobacterium tuberculosis; assay: Antitubercular activity against Mycobacterium tuberculosis H37Rv measured after 7 days by resazurin microtiter assay; format: functional; conditions: 168 h, time 7 day
In short: (§1)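 Resazurin microtiter assay with two-fold drug dilutions in complete 7H9 broth. Exponential-phase cells are diluted to a final OD600 of 0.005 in 7H9 without Tween. Incubation is 7 days at 37°C, then 0.01% resazurin is added and plates are held 24 h more. MIC is the lowest concentration preventing the blue-to-pink change. Each MIC is determined three times in duplicate experiments.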

[2] = Solubility of compound in water; format: physicochemical; conditions: buffer
Acinetobacter baumannii = assay: Antibacterial activity against Acinetobacter baumannii measured after 7 days by resazurin microtiter assay; format: functional; conditions: 168 h, time 7 day
[3] = tested on: Mycolicibacterium smegmatis; assay: Antibacterial activity against Mycobacterium smegmatis measured after 7 days by resazurin microtiter assay; format: functional; conditions: 168 h, time 7 day; in short: as §1
Pseudomonas aeruginosa = assay: Antibacterial activity against Pseudomonas aeruginosa measured after 7 days by resazurin microtiter assay; format: functional; conditions: 168 h, time 7 day
Mycobacterium marinum = assay: Antibacterial activity against Mycobacterium marinum measured after 7 days by resazurin microtiter assay; format: functional; conditions: 168 h, time 7 day; in short: as §1
Mycolicibacterium aurum = assay: Antibacterial activity against Mycobacterium aurum measured after 7 days by resazurin microtiter assay; format: functional; conditions: 168 h, time 7 day; in short: as §1
Macrophage = assay: Cytotoxicity against human macrophages assessed as reduction in cell viability measured after 6 days by Celltiter-glo assay; format: cell-based; conditions: 144 h; for Activity: human, macrophage, time 6 day
In short: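 Infected human macrophages, with or without drug, are incubated 6 days. Viability is checked by visual inspection and by CellTiter-Glo ATP luminescence.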

[4] = tested on: Mycobacterium tuberculosis; assay: Antitubercular activity against Mycobacterium tuberculosis H37Rv infected in human macrophages assessed as intracellular bacterial load at 4 times MIC measured after 6 days (reference value: 5.57 to 6.43 logCFU/ml); format: functional, Macrophage; conditions: time 6 day
Klebsiella aerogenes = assay: Antibacterial activity against Enterobacter aerogenes measured after 7 days by resazurin microtiter assay; format: functional; conditions: 168 h, time 7 day
[5] = tested on: Mycobacterium tuberculosis; assay: Antitubercular activity against Mycobacterium tuberculosis H37Rv infected in human macrophages assessed as intracellular bacterial load at 2 times MIC measured after 6 days (reference value: 5.57 to 6.43 logCFU/ml); format: functional, Macrophage; conditions: time 6 day
[6] = tested on: Mycobacterium tuberculosis; assay: Antitubercular activity against Mycobacterium tuberculosis H37Rv infected in human macrophages assessed as intracellular bacterial load at MIC measured after 6 days (reference value: 5.57 to 6.43 logCFU/ml); format: functional, Macrophage; conditions: time 6 day
Enterobacter cloacae = assay: Antibacterial activity against Enterobacter cloacae measured after 7 days by resazurin microtiter assay; format: functional; conditions: 168 h, time 7 day
Staphylococcus aureus = assay: Antibacterial activity against Staphylococcus aureus measured after 7 days by resazurin microtiter assay; format: functional; conditions: 168 h, time 7 day
[7] = tested on: Mycobacterium tuberculosis; assay: Antitubercular activity against Mycobacterium tuberculosis H37Rv infected in human macrophages assessed as intracellular bacterial load at 0.5 MIC measured after 6 days (reference value: 5.57 to 6.43 logCFU/ml); format: functional, Macrophage; conditions: time 6 day
Klebsiella pneumoniae = assay: Antibacterial activity against Klebsiella pneumoniae measured after 7 days by resazurin microtiter assay; format: functional; conditions: 168 h, time 7 day
[8] = tested on: Mycobacterium tuberculosis; assay: Antitubercular activity against Mycobacterium tuberculosis XDR measured after 7 days by resazurin microtiter assay; format: functional; conditions: 168 h, time 7 day; in short: as §1
Vero = assay: Cytotoxicity against African green monkey Vero cells assessed as reduction in cell viability measured after 24 to 48 hrs by Celltiter-glo assay; format: cell-based, Chlorocebus sabaeus; conditions: for Activity: chlorocebus sabaeus, vero, time 24-48 hrs
In short: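 Vero cells are grown in DMEM with 10% FBS and seeded at 25000 cells/well. Compound is added at 1% final DMSO, with 24 and 48 h incubation. ATP is read by CellTiter-Glo luminescence. IC50 is the concentration giving a 50% drop in ATP signal versus the DMSO control.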

## CCOC(=O)c1cn(CC)c2c(cc(Br)c3cccnc32)c1=O
[1]
  MIC90: 318 µM (≈ 119 µg/mL)
[2]
  solubility: Insoluble

## NCC[C@H](O)C(=O)N[C@@H]1C[C@H](N)[C@@H](O[C@H]2O[C@H](CN)[C@@H](O)[C@H](O)[C@H]2O)[C@H](O)[C@H]1O[C@H]1O[C@H](CO)[C@@H](O)[C@H](N)[C@H]1O [AMIKACIN]
Acinetobacter baumannii
  MIC90: 14.6 µM (≈ 8.57 µg/mL)
[3]
  MIC90: 0.46 µM (≈ 0.269 µg/mL)
Pseudomonas aeruginosa
  MIC90: 3.66 µM (≈ 2.14 µg/mL)
[1]
  MIC90: 1.83 µM (≈ 1.07 µg/mL)
Mycobacterium marinum
  MIC90: 3.66 µM (≈ 2.14 µg/mL)
Mycolicibacterium aurum
  MIC90: 1.83 µM (≈ 1.07 µg/mL)

## CCOC(=O)c1c[nH]c2c(ccc3cccnc32)c1=O
[1]
  MIC90: 24 µM (≈ 6.44 µg/mL)
[2]
  solubility: Insoluble

## CCOC(=O)c1c[nH]c2c(cc([N+](=O)[O-])c3cccnc32)c1=O
[1]
  MIC90: 329 µM (≈ 103 µg/mL)
[2]
  solubility: Insoluble

## CCOC(=O)c1c[nH]c2c(ccc3ccc[n+]([O-])c32)c1=O
[1]
  MIC90: 204 µM (≈ 58 µg/mL)
[2]
  solubility: Insoluble

## CCn1cc(C(=O)NN)c(=O)c2cc([N+](=O)[O-])c3cccnc3c21
[1]
  MIC90: 9.84 µM (≈ 3.22 µg/mL)
[2]
  solubility: Insoluble

## Cn1cc(C(N)=O)c(=O)c2cc([N+](=O)[O-])c3cccnc3c21
[1]
  MIC90: 1.4 µM (≈ 0.418 µg/mL)
[2]
  solubility: Insoluble

## CCOC(=O)c1cn(CC)c2c(cc(Cl)c3cccnc32)c1=O
[1]
  MIC90: 166 µM (≈ 55 µg/mL)
[2]
  solubility: Insoluble

## CCn1cc(C(=O)Nc2ccccc2)c(=O)c2cc([N+](=O)[O-])c3cccnc3c21
[1]
  MIC90: 275 µM (≈ 107 µg/mL)
[2]
  solubility: Insoluble

## CCn1cc(C(=O)O)c(=O)c2ccc(C)nc21 [NALIDIXIC ACID]
[1]
  MIC: > 50 µM

## CCOC(=O)c1cn(CC)c2c(cc([N+](=O)[O-])c3cccnc32)c1=O
Macrophage
  Activity: Non-Toxic
Acinetobacter baumannii
  MIC90: > 100 µM
[4]
  Activity: 3 log10CFU/ml
Klebsiella aerogenes
  MIC90: 314 µM (≈ 107 µg/mL)
[5]
  Activity: 3.1 log10CFU/ml
[6]
  Activity: 3.59 log10CFU/ml
Enterobacter cloacae
  MIC90: > 275 µM
[3]
  MIC90: > 100 µM
Pseudomonas aeruginosa
  MIC90: > 100 µM
[1]
  MIC90: 4.99 µM (≈ 1.7 µg/mL)
Staphylococcus aureus
  MIC90: 19.6 µM (≈ 6.69 µg/mL)
[2]
  solubility: Insoluble
[7]
  Activity: 4.42 log10CFU/ml
Mycobacterium marinum
  MIC90: 0.61 µM (≈ 0.208 µg/mL)
Klebsiella pneumoniae
  MIC90: > 275 µM
[8]
  MIC90: 4.99 µM (≈ 1.7 µg/mL)
Mycolicibacterium aurum
  MIC90: > 100 µM
Vero
  Activity: Non-Toxic

## O=C(O)c1c[nH]c2c(ccc3cccnc32)c1=O
[1]
  MIC90: 112 µM (≈ 27 µg/mL)
[2]
  solubility: Insoluble

## CO[C@H]1/C=C/O[C@@]2(C)Oc3c(C)c(O)c4c(O)c(c(/C=N/N5CCN(C)CC5)c(O)c4c3C2=O)NC(=O)/C(C)=C\C=C\[C@H](C)[C@H](O)[C@@H](C)[C@@H](O)[C@@H](C)[C@H](OC(C)=O)[C@@H]1C [RIFAMPIN]
[1]
  MIC90: 0.76 µM (≈ 0.625 µg/mL)

## CCOC(=O)c1cn(C)c2c(cc(Cl)c3cccnc32)c1=O
[1]
  MIC90: 329 µM (≈ 104 µg/mL)
[2]
  solubility: Insoluble

## CCn1cc(C(N)=O)c(=O)c2cc([N+](=O)[O-])c3cccnc3c21
[1]
  MIC90: 1.25 µM (≈ 0.39 µg/mL)
[2]
  solubility: Insoluble

## CCn1cc(C(=O)O)c(=O)c2ccc3cccnc3c21
[1]
  MIC90: 47.1 µM (≈ 12.6 µg/mL)
[2]
  solubility: Insoluble

## Cn1cc(C(=O)O)c(=O)c2ccc3cccnc3c21
[1]
  MIC90: 25.8 µM (≈ 6.56 µg/mL)
[2]
  solubility: Insoluble

## CCn1cc(C(=O)Nc2ccccc2)c(=O)c2ccc3cccnc3c21
[1]
  MIC90: 312 µM (≈ 107 µg/mL)
[2]
  solubility: Insoluble

## CCOC(=O)c1cn(C)c2c(cc(N)c3cccnc32)c1=O
[1]
  MIC90: 92.1 µM (≈ 27.4 µg/mL)
[2]
  solubility: Insoluble

## CCn1cc(C(=O)O)c(=O)c2cc(Br)c3cccnc3c21
[1]
  MIC90: 9.39 µM (≈ 3.26 µg/mL)
[2]
  solubility: Insoluble

## CCOC(=O)c1cn(C)c2c(ccc3cccnc32)c1=O
[1]
  MIC90: 182 µM (≈ 51.5 µg/mL)
[2]
  solubility: Insoluble

## Cn1cc(C(=O)NN)c(=O)c2cc([N+](=O)[O-])c3cccnc3c21
[1]
  MIC90: 20.8 µM (≈ 6.51 µg/mL)
[2]
  solubility: Insoluble

## CCOC(=O)c1cn(C)c2c(cc([N+](=O)[O-])c3cccnc32)c1=O
Macrophage; Homo sapiens, Macrophage
  IC50: > 50 mg/L
Acinetobacter baumannii
  MIC90: > 100 µM
[4]
  Activity: 3.06 log10CFU/ml
Klebsiella aerogenes
  MIC90: 309 µM (≈ 101 µg/mL)
[5]
  Activity: 3.45 log10CFU/ml
[6]
  Activity: 3.63 log10CFU/ml
Enterobacter cloacae
  MIC90: > 275 µM
[3]
  MIC90: > 100 µM
Pseudomonas aeruginosa
  MIC90: > 100 µM
[1]
  MIC90: 1.21 µM (≈ 0.396 µg/mL)
Staphylococcus aureus
  MIC90: > 275 µM
[2]
  solubility: Insoluble
[7]
  Activity: 4.22 log10CFU/ml
Mycobacterium marinum
  MIC90: 0.15 µM (≈ 0.0491 µg/mL)
Klebsiella pneumoniae
  MIC90: > 275 µM
[8]
  MIC90: 1.21 µM (≈ 0.396 µg/mL)
Mycolicibacterium aurum
  MIC90: > 100 µM
Vero; Chlorocebus sabaeus, Vero
  IC50: > 50 mg/L

## CCOC(=O)c1cn(C)c2c(cc(Br)c3cccnc32)c1=O
[1]
  MIC90: 290 µM (≈ 105 µg/mL)
[2]
  solubility: Insoluble

## CCOC(=O)c1cn(CC)c2c(ccc3cccnc32)c1=O
[1]
  MIC90: 170 µM (≈ 50.3 µg/mL)
[2]
  solubility: Insoluble

## COc1c(N2C[C@@H]3CCCN[C@@H]3C2)c(F)cc2c(=O)c(C(=O)O)cn(C3CC3)c12 [MOXIFLOXACIN]
[4]
  Activity: 2.54 log10CFU/ml
[5]
  Activity: 3.93 log10CFU/ml
[6]
  Activity: 3.77 log10CFU/ml
[1]
  MIC90: 0.77 µM (≈ 0.309 µg/mL)
[7]
  Activity: 4.02 log10CFU/ml
[8]
  MIC90: 6.16 µM (≈ 2.47 µg/mL)

## CCn1cc(C(=O)O)c(=O)c2cc([N+](=O)[O-])c3cccnc3c21
Macrophage
  Activity: Non-Toxic
Acinetobacter baumannii
  MIC90: 93.4 µM (≈ 29.2 µg/mL)
[4]
  Activity: 3.24 log10CFU/ml
Klebsiella aerogenes
  MIC90: 42.7 µM (≈ 13.4 µg/mL)
[5]
  Activity: 3.21 log10CFU/ml
[6]
  Activity: 3.69 log10CFU/ml
Enterobacter cloacae
  MIC90: > 275 µM
[3]
  MIC90: 21.4 µM (≈ 6.69 µg/mL)
Pseudomonas aeruginosa
  MIC90: > 100 µM
[1]
  MIC90: 5.84 µM (≈ 1.83 µg/mL)
Staphylococcus aureus
  MIC90: 10.7 µM (≈ 3.34 µg/mL)
[2]
  solubility: Insoluble
[7]
  Activity: 4.19 log10CFU/ml
Mycobacterium marinum
  MIC90: 1.3 µM (≈ 0.407 µg/mL)
Klebsiella pneumoniae
  MIC90: > 275 µM
Mycolicibacterium aurum
  MIC90: 10.7 µM (≈ 3.34 µg/mL)
Vero
  Activity: Non-Toxic

## CCOC(=O)c1cn(CC)c2c(cc(N)c3cccnc32)c1=O
[1]
  MIC90: 41.9 µM (≈ 13 µg/mL)
[2]
  solubility: Insoluble

## CCOC(=O)c1c[nH]c2c(ccc3c([N+](=O)[O-])cc[n+]([O-])c32)c1=O
[1]
  MIC90: 39.5 µM (≈ 13 µg/mL)
[2]
  solubility: Insoluble
